# Measured values from ChEMBL document CHEMBL1148977, “Inhibitory effects of bufadienolides on interleukin-6 in MH-60 cells” (J Nat Prod, 2004).
# Test system: MH60
# Assay: Growth inhibition of IL-6-independent mouse MH60 cells after 72 hrs by MTT assay
# Assay type: functional, cell-based
# Details: MH60, 72 h
# Method in brief: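 Mouse B-cell/myeloma hybridoma MH-60 subline adapted to grow without IL-6 (rhIL-6 withdrawn gradually), kept in RPMI 1640 + 10% FCS with no rhIL-6. 0.5 × 10^4 cells/well pre-incubated 24 h at 37 °C, 5% CO2, then exposed 72 h to graded compound concentrations. MTT read-out; mean with standard errors of 3–4 experiments.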
row,SMILES,IC50
1,CC(=O)O[C@H]1[C@H]2O[C@]23[C@@H]2CC[C@@H]4C[C@@H](O)CC[C@]4(C)[C@H]2CC[C@]3(C)[C@H]1c1ccc(=O)oc1 [CINOBUFAGIN],> 56.3 µM
2,CCCC(=O)O[C@H]1CC[C@@]2(C)[C@H](CC[C@@H]3[C@@H]2CC[C@]2(C)[C@@H]([C@]45C=CC(=O)O[C@H]4O5)C[C@H]4O[C@]342)C1,> 54.8 µM
3,CCCC(=O)O[C@H]1CC[C@@]2(C)[C@H](CC[C@@H]3[C@@H]2CC[C@]2(C)[C@@H]([C@@]45C=CC(=O)O[C@@H]4O5)C[C@H]4O[C@]342)C1,17.5 µM
4,C[C@]12CC[C@H](OC=O)C[C@H]1CC[C@@H]1[C@@H]2CC[C@]2(C)[C@@H](c3ccc(=O)oc3)C[C@H]3O[C@]132,> 60.7 µM
5,C[C@]12CCC(=O)C[C@H]1CC[C@@H]1[C@@H]2CC[C@]2(C)[C@@H](c3ccc(=O)oc3)C[C@H]3O[C@]132,8.4 µM
6,C[C@]12CC[C@H](O)C[C@H]1CC[C@@H]1[C@@H]2CC[C@]2(C)[C@@H]([C@@]34C=CC(=O)O[C@@H]3O4)CC[C@]12O,> 62.2 µM
7,CC(=O)O[C@H]1CC[C@@]2(C)[C@H](CC[C@@H]3[C@@H]2CC[C@]2(C)[C@@H](c4ccc(=O)oc4)C[C@H]4O[C@]342)C1,> 58.7 µM
8,CC(=O)O[C@@H]1[C@H]2O[C@]23[C@@H]2CC[C@@H]4C[C@@H](O)CC[C@]4(C)[C@H]2CC[C@]3(C)[C@H]1[C@@]12C=CC(=O)O[C@@H]1O2,> 54.2 µM
9,CC(C)(C)C(=O)O[C@H]1CC[C@@]2(C)[C@H](CC[C@@H]3[C@@H]2CC[C@]2(C)[C@@H]([C@@]45C=CC(=O)O[C@@H]4O5)C[C@H]4O[C@]342)C1,34 µM
10,CC(=O)O[C@H]1CC[C@@]2(C)[C@H](CC[C@@H]3[C@@H]2CC[C@]2(C)[C@@H]([C@@]45C=CC(=O)O[C@@H]4O5)C[C@H]4O[C@]342)C1,21.9 µM
11,CC(=O)O[C@@H]1[C@H]2O[C@]23[C@@H]2CC[C@@H]4C[C@@H](O)CC[C@]4(C)[C@H]2CC[C@]3(C)[C@H]1[C@]12C=CC(=O)O[C@H]1O2,> 54.2 µM
12,C[C@]12CCC(=O)C[C@H]1CC[C@@H]1[C@@H]2CC[C@]2(C)[C@@H]([C@@]34C=CC(=O)O[C@@H]3O4)C[C@H]3O[C@]132,4.3 µM
13,CCCCC(=O)O[C@H]1CC[C@@]2(C)[C@H](CC[C@@H]3[C@@H]2CC[C@]2(C)[C@@H]([C@]45C=CC(=O)O[C@H]4O5)C[C@H]4O[C@]342)C1,> 53.2 µM
14,C[C@]12CCC(=O)C[C@H]1CC[C@@H]1[C@@H]2CC[C@]2(C)[C@@H]([C@]34C=CC(=O)O[C@H]3O4)C[C@H]3O[C@]132,8.3 µM
15,CC(=O)O[C@H]1C[C@]2(O)[C@@H]3CC[C@@H]4C[C@@H](O)CC[C@]4(C)[C@H]3CC[C@]2(C)[C@H]1c1ccc(=O)oc1 [BUFOTALIN],> 56.2 µM
16,CC(C)(C)C(=O)O[C@H]1CC[C@@]2(C)[C@H](CC[C@@H]3[C@@H]2CC[C@]2(C)[C@@H]([C@]45C=CC(=O)O[C@H]4O5)C[C@H]4O[C@]342)C1,> 53.2 µM
17,CC(=O)O[C@H]1CC[C@@]2(C)[C@H](CC[C@@H]3[C@@H]2CC[C@]2(C)[C@@H]([C@]45C=CC(=O)O[C@H]4O5)C[C@H]4O[C@]342)C1,> 56.6 µM
18,C[C@]12CC[C@H](O)C[C@H]1CC[C@@H]1[C@@H]2CC[C@]2(C)[C@@H](c3ccc(=O)oc3)CC[C@]12O [BUFALIN],> 64.8 µM
19,C[C@]12CC[C@H](O)C[C@H]1CC[C@@H]1[C@@H]2CC[C@]2(C)[C@@H]([C@@]34C=CC(=O)O[C@@H]3O4)C[C@H]3O[C@]132,45 µM
20,C[C@]12CC[C@H](O)C[C@H]1CC[C@@H]1[C@@H]2CC[C@]2(C)[C@@H]([C@]34C=CC(=O)O[C@H]3O4)C[C@H]3O[C@]132,> 62.5 µM
21,C[C@]12CC[C@H](O)C[C@H]1CC[C@@H]1[C@@H]2CC[C@]2(C)[C@@H]([C@]34C=CC(=O)O[C@H]3O4)CC[C@]12O,> 62.2 µM
22,C[C@]12CC[C@H](O)C[C@H]1CC[C@@H]1[C@@H]2CC[C@]2(C)[C@@H](c3ccc(=O)oc3)C[C@H]3O[C@]132 [BUFOGENIN],> 65.1 µM
23,C[C@]12CC[C@H](OC=O)C[C@H]1CC[C@@H]1[C@@H]2CC[C@]2(C)[C@@H]([C@@]34C=CC(=O)O[C@@H]3O4)C[C@H]3O[C@]132,12.9 µM
24,CCCCC(=O)O[C@H]1CC[C@@]2(C)[C@H](CC[C@@H]3[C@@H]2CC[C@]2(C)[C@@H]([C@@]45C=CC(=O)O[C@@H]4O5)C[C@H]4O[C@]342)C1,19.1 µM
25,C[C@]12CC[C@H](OC=O)C[C@H]1CC[C@@H]1[C@@H]2CC[C@]2(C)[C@@H]([C@]34C=CC(=O)O[C@H]3O4)C[C@H]3O[C@]132,> 58.4 µM

# Test system: MH60
# Assay: Growth inhibition of IL6-dependent mouse MH60 cells after 72 hrs by MTT assay in presence of human recombinant IL6
# Assay type: functional, cell-based
# Details: MH60, 72 h
# Method in brief: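 IL-6-dependent MH-60 mouse B-cell/myeloma hybridoma kept in RPMI 1640 + 10% FCS containing 0.5 ng/mL recombinant human IL-6. 0.5 × 10^4 cells/well in rhIL-6 medium pre-incubated 24 h at 37 °C, 5% CO2, then treated 72 h with graded compound concentrations. Growth by MTT; mean with standard errors of 3–4 experiments.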
row,SMILES,IC50
1,CC(=O)O[C@H]1[C@H]2O[C@]23[C@@H]2CC[C@@H]4C[C@@H](O)CC[C@]4(C)[C@H]2CC[C@]3(C)[C@H]1c1ccc(=O)oc1 [CINOBUFAGIN],> 56.3 µM
2,CCCC(=O)O[C@H]1CC[C@@]2(C)[C@H](CC[C@@H]3[C@@H]2CC[C@]2(C)[C@@H]([C@]45C=CC(=O)O[C@H]4O5)C[C@H]4O[C@]342)C1,9.4 µM
3,CCCC(=O)O[C@H]1CC[C@@]2(C)[C@H](CC[C@@H]3[C@@H]2CC[C@]2(C)[C@@H]([C@@]45C=CC(=O)O[C@@H]4O5)C[C@H]4O[C@]342)C1,2 µM
4,C[C@]12CC[C@H](OC=O)C[C@H]1CC[C@@H]1[C@@H]2CC[C@]2(C)[C@@H](c3ccc(=O)oc3)C[C@H]3O[C@]132,> 60.7 µM
5,C[C@]12CCC(=O)C[C@H]1CC[C@@H]1[C@@H]2CC[C@]2(C)[C@@H](c3ccc(=O)oc3)C[C@H]3O[C@]132,2.4 µM
6,C[C@]12CC[C@H](O)C[C@H]1CC[C@@H]1[C@@H]2CC[C@]2(C)[C@@H]([C@@]34C=CC(=O)O[C@@H]3O4)CC[C@]12O,> 62.2 µM
7,CC(=O)O[C@H]1CC[C@@]2(C)[C@H](CC[C@@H]3[C@@H]2CC[C@]2(C)[C@@H](c4ccc(=O)oc4)C[C@H]4O[C@]342)C1,> 58.7 µM
8,CC(=O)O[C@@H]1[C@H]2O[C@]23[C@@H]2CC[C@@H]4C[C@@H](O)CC[C@]4(C)[C@H]2CC[C@]3(C)[C@H]1[C@@]12C=CC(=O)O[C@@H]1O2,> 54.2 µM
9,CC(C)(C)C(=O)O[C@H]1CC[C@@]2(C)[C@H](CC[C@@H]3[C@@H]2CC[C@]2(C)[C@@H]([C@@]45C=CC(=O)O[C@@H]4O5)C[C@H]4O[C@]342)C1,18.1 µM
10,CC(=O)O[C@H]1CC[C@@]2(C)[C@H](CC[C@@H]3[C@@H]2CC[C@]2(C)[C@@H]([C@@]45C=CC(=O)O[C@@H]4O5)C[C@H]4O[C@]342)C1,14.3 µM
11,CC(=O)O[C@@H]1[C@H]2O[C@]23[C@@H]2CC[C@@H]4C[C@@H](O)CC[C@]4(C)[C@H]2CC[C@]3(C)[C@H]1[C@]12C=CC(=O)O[C@H]1O2,> 54.2 µM
12,C[C@]12CCC(=O)C[C@H]1CC[C@@H]1[C@@H]2CC[C@]2(C)[C@@H]([C@@]34C=CC(=O)O[C@@H]3O4)C[C@H]3O[C@]132,1.3 µM
13,CCCCC(=O)O[C@H]1CC[C@@]2(C)[C@H](CC[C@@H]3[C@@H]2CC[C@]2(C)[C@@H]([C@]45C=CC(=O)O[C@H]4O5)C[C@H]4O[C@]342)C1,11.6 µM
14,C[C@]12CCC(=O)C[C@H]1CC[C@@H]1[C@@H]2CC[C@]2(C)[C@@H]([C@]34C=CC(=O)O[C@H]3O4)C[C@H]3O[C@]132,4.3 µM
15,CC(=O)O[C@H]1C[C@]2(O)[C@@H]3CC[C@@H]4C[C@@H](O)CC[C@]4(C)[C@H]3CC[C@]2(C)[C@H]1c1ccc(=O)oc1 [BUFOTALIN],> 56.2 µM
16,CC(C)(C)C(=O)O[C@H]1CC[C@@]2(C)[C@H](CC[C@@H]3[C@@H]2CC[C@]2(C)[C@@H]([C@]45C=CC(=O)O[C@H]4O5)C[C@H]4O[C@]342)C1,6.8 µM
17,CC(=O)O[C@H]1CC[C@@]2(C)[C@H](CC[C@@H]3[C@@H]2CC[C@]2(C)[C@@H]([C@]45C=CC(=O)O[C@H]4O5)C[C@H]4O[C@]342)C1,5.3 µM
18,C[C@]12CC[C@H](O)C[C@H]1CC[C@@H]1[C@@H]2CC[C@]2(C)[C@@H](c3ccc(=O)oc3)CC[C@]12O [BUFALIN],31.9 µM
19,C[C@]12CC[C@H](O)C[C@H]1CC[C@@H]1[C@@H]2CC[C@]2(C)[C@@H]([C@@]34C=CC(=O)O[C@@H]3O4)C[C@H]3O[C@]132,18.3 µM
20,C[C@]12CC[C@H](O)C[C@H]1CC[C@@H]1[C@@H]2CC[C@]2(C)[C@@H]([C@]34C=CC(=O)O[C@H]3O4)C[C@H]3O[C@]132,24.8 µM
21,C[C@]12CC[C@H](O)C[C@H]1CC[C@@H]1[C@@H]2CC[C@]2(C)[C@@H]([C@]34C=CC(=O)O[C@H]3O4)CC[C@]12O,> 62.2 µM
22,C[C@]12CC[C@H](O)C[C@H]1CC[C@@H]1[C@@H]2CC[C@]2(C)[C@@H](c3ccc(=O)oc3)C[C@H]3O[C@]132 [BUFOGENIN],22.9 µM
23,C[C@]12CC[C@H](OC=O)C[C@H]1CC[C@@H]1[C@@H]2CC[C@]2(C)[C@@H]([C@@]34C=CC(=O)O[C@@H]3O4)C[C@H]3O[C@]132,5.6 µM
24,CCCCC(=O)O[C@H]1CC[C@@]2(C)[C@H](CC[C@@H]3[C@@H]2CC[C@]2(C)[C@@H]([C@@]45C=CC(=O)O[C@@H]4O5)C[C@H]4O[C@]342)C1,6.4 µM
25,C[C@]12CC[C@H](OC=O)C[C@H]1CC[C@@H]1[C@@H]2CC[C@]2(C)[C@@H]([C@]34C=CC(=O)O[C@H]3O4)C[C@H]3O[C@]132,8.9 µM
